In data set [1] the test system is GM18453 skin fibroblast cell line (I1061T mutation on both alleles of NPC1). Nature of the data set: Filipin staining of unesterified cholesterol in NPC1 mutant fibroblasts. It is filed as cell-based, human. The note with it: GM18453 cells; for concentration at which the lowest filipin area/cell is achieved: dose range 1 nM to 5 μM; for concentration giving significant rescue of cholesterol accumulation (as low as): filipin fluorescence images.

The nature of data set [2]: Plasma protein binding. It is filed as in vitro ADME.
For data set [3], the system named is low-density lipoprotein (LDL) receptor. Conditions: ref 5; cited from earlier work.
The nature of data set [4]: Aqueous solubility. It is filed as physicochemical.
The subject of data set [5] is NPC1 protein in GM18453 fibroblasts. Put plainly: NPC1 protein expression, Western blot after peptide:N-glycosidase F treatment. The data set is classed as cell-based, human. Conditions: 48 hours. Summed up:
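NPC1-mutant GM18453 fibroblasts exposed for 48 h at 37°C, 5% CO2 to test compound (50 nM), SAHA (5 μM) or 0.1% v/v DMSO, then lysed in RIPA with protease inhibitors. Lysate (25 μg) digested with PNGase F (1000 U) in SDS, DTT and Tris-HCl pH 8, overnight (~18 h) at 37°C. Immunoblot with rabbit anti-NPC1, ECL on film. Densitometry normalised to actin, relative to DMSO; four independent experiments; SD; t-test.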
(In western blotting, separated proteins are transferred to a membrane and probed.)

Data set [6] shares this test system. Nature of the data set: NPC1 protein expression, Western blot after endoglycosidase H treatment. The data set is classed as cell-based, human. The note with it: 48 hours; for levels of the 250 kDa NPC1 isoform: SAHA 5 μM or GEX1A 50 nM.
For data set [7], the system named is Caco-2 cell line. Nature of the data set: Caco-2 permeability. The data set is classed as in vitro ADME.
The subject of data set [8] is histone acetylation. The note with it: cited from earlier work.
A short description of data set [9]: Liver microsome stability. It is filed as in vitro ADME. A general note: Microsomes from liver hold many membrane-bound enzymes, among them those of drug oxidation.
The nature of data set [10]: Pharmacokinetics in mice. It is filed as in vivo. Conditions: mice dosed at 2 mg/kg.
Data set [11] deals with GM18407 fibroblast cell line (NPC1 R404Q, M1142T). Conditions: GM18407 cells; cited from earlier work.
For data set [12] the test system is unchanged. Nature of the data set: Filipin staining of cholesterol accumulation in GM18407 fibroblasts. It is filed as cell-based, human. The note with it: GM18407 cells, even at high concentrations.
The subject of data set [13] is GM18453 skin fibroblast cell line (I1061T mutation on both alleles of NPC1). Conditions: several NPC1 mutant cell lines, including GM18453; cited from earlier work.

Read-outs that look alike come from different tables or passages of the source.

Take `COC(=O)C[C@H]1CC[C@H](C)[C@@H](/C(C)=C/C=C/[C@@H](C)C[C@@]2(C)O[C@@H]2[C@H](C)[C@@H](OC)[C@@H](C)OC(C)=O)O1` [Compound 3, Methyl 2-((2R,5S,6S)-6-((S,2E,4E)-7-((2R,3R)-3-((2R,3R,4R)-4-acetoxy-3-methoxypentan-2-yl)-2-methyloxiran-2-yl)-6-methylhepta-2,4-dien-2-yl)-5-methyltetrahydro-2H-pyran-2-yl) acetate]: in [1] (48 hours), the “concentration at which the lowest filipin area/cell is achieved” value stood at 50 nM and the “concentration giving significant rescue of cholesterol accumulation (as low as)” value (“concentration giving significant rescue” for short) was found to be 50 nM.
Take `CO[C@H]([C@@H](C)[C@H]1O[C@]1(C)C[C@H](C)/C=C/C=C(\C)[C@H]1O[C@@H](CC(=O)O)CC[C@@H]1C)[C@@H](C)O` [Compound 1, GEX1A]: in [2], the “plasma protein binding profile” value is given as “excellent plasma protein binding profile”. Besides, in data set [3], the “expression of the LDL receptor” value is “increased expression”. The aqueous solubility entry in data set [4] is on record as “exceptional aqueous solubility”. Besides, the “expression of the highly glycosylated 180 kDa NPC1 isoform” value in data set [5] (GEX1A 50 nM, PNGase F experiment) is “clear increase”. Further, in data set [5] (GEX1A 50 nM, PNGase F, vs DMSO), the “level of NPC1 protein expression including both the 250 and 120 kDa isoforms” value is “significant increase”. Further, the “expression of the 180 kDa NPC1 species” value in data set [6] (GEX1A 50 nM, vs DMSO) was “increases the expression of the 180 kDa species”. For the same compound, the “levels of the 250 kDa NPC1 isoform” value in data set [6] (vs DMSO) was “did not cause a significant increase”. Also, the “effects on cell and nuclei shape (cellular toxicity)” value in [1] (5 μM) is “detrimental effects on cell and nuclei shape”. In [1] (48 hours), the “concentration at which the lowest filipin area/cell is achieved” value was 50 nM and the “concentration giving significant rescue” value was 50 nM. The permeability result in data set [7] (Caco-2) is “reasonably permeable”. Further, the efflux entry in [7] (Caco-2 cell line) was “no evidence of efflux”. For the same compound, the “effect on histone acetylation” value in [8] (ref 5) is recorded as “does not affect histone acetylation”. Also, the “effect on histone acetylation” value in [8] (ref 32) was “no effect on histone acetylation”. In addition, the “stability in liver microsomes” value in data set [9] is given as “quite stable”. In addition, the half-life result in data set [10] was “long half-life”.
In the case of `COC(=O)C[C@H]1CC[C@H](C)[C@@H](/C(C)=C/C=C/[C@@H](C)C[C@@]2(C)O[C@@H]2[C@H](C)[C@@H](OC)C(C)=O)O1` [Compound 4, Methyl 2-((2R,5S,6S)-6-((S,2E,4E)-7-((2R,3R)-3-((2S,3R)-3-methoxy-4-oxopentan-2-yl)-2-methyloxiran-2-yl)-6-methylhepta-2,4-dien-2-yl)-5-methyltetrahydro-2H-pyran-2-yl)acetate], the “cholesterol clearance compared to vehicle treatment” value in [1] (50 nM, 48 hours, filipin) is on record as “Some cholesterol clearance”.
As for `O=C(CCCCCCC(=O)Nc1ccccc1)NO` [SAHA, suberoylanilide hydroxamic acid, reference compound], the “effect on lysosomal cholesterol accumulation” value in [11] is recorded as “no effect on lysosomal cholesterol accumulation”. In data set [12], the “rescue of the disease phenotype (cholesterol accumulation)” value is on record as “neither SAHA nor compounds 1 – 4 were able to effectively rescue the disease phenotype”. Further, the “levels of the 250 kDa NPC1 isoform” value in [5] (SAHA 5 μM, PNGase F experiment, vs DMSO) is “moderate increase”; in data set [6] (vs DMSO), “increases the expression of the larger (250 kDa) isoform”. Also, in data set [6] (SAHA 5 μM, Endo H, densitometry vs DMSO), the “increase in the levels of total NPC1 protein” value is “approximately twofold”. In addition, the “reversal of cholesterol accumulation in NPC1 mutant cell lines” value in data set [13] was “effective in reversing cholesterol accumulation”.
With `COC(=O)C[C@H]1CC[C@H](C)[C@@H](/C(C)=C/C=C/[C@@H](C)C[C@@]2(C)O[C@@H]2[C@H](C)[C@@H](OC)[C@@H](C)O)O1` [Compound 2, Methyl 2-((2R,5S,6S)-6-((S,2E,4E)-7-((2R,3R)-3-((2R,3R,4R)-4-hydroxy-3-methoxypentan-2-yl)-2-methyloxiran-2-yl)-6-methylhepta-2,4-dien-2-yl)-5-methyltetrahydro-2H-pyran-2-yl) acetate], in data set [1] (48 hours), the “concentration at which the lowest filipin area/cell is achieved” value was 50 nM and the “concentration giving significant rescue” value was 50 nM.

(Values after article PMC6868502 (Journal of natural products, 2018).)
